Molecules are shown by their SMILES. Values joined by “and” are separate entries in the source; they are usually repeats but may differ in a detail not shown here. Equal entries are not always repeated. Where two headings read alike, the source gives them in different places.

The record followed here is publication PMC13077713 (Journal of medicinal chemistry, 2025).

In data set [1] the test system is African green monkey kidney (Vero) cells. As to the kind of experiment: Cytotoxicity, CellTiter 96 cell proliferation assay, Vero cells. Particulars: read-out: Cytotoxicity, CC50 Vero; Vero cells. In kind it is cell-based.
Data set [2] has as its system human peripheral blood mononuclear (PBM) cells. Kind of data set: Cytotoxicity, CellTiter 96 cell proliferation assay, PBM cells. The class given is cell-based. Particulars: read-out: Cytotoxicity, CC50 PBM; PBM cells.
The test system of data set [3] is human T lymphoblast (CEM) cells. Kind of data set: Cytotoxicity, CellTiter 96 cell proliferation assay, CEM cells. The class given is cell-based. Particulars: read-out: Cytotoxicity, CC50 CEM; CEM cells.
For data set [4], the system named is human hepatocellular carcinoma (HepG2) cells. Kind of data set: Cytotoxicity, CellTiter 96 cell proliferation assay, HepG2 cells. The class given is cell-based. Particulars: read-out: Cytotoxicity, CC50 HepG2; HepG2 cells.
Data set [5] deals with HBV DNA production in HepAD38 cells. As to the kind of experiment: Anti-HBV activity. In kind it is cell-based, Hepatitis B virus (HBV). The conditions noted are these: for times less potent than GLP-26: HepAD38 vs GLP-26.
The nature of data set [6]: Cytotoxicity, CellTiter 96 cell proliferation assay, Vero cells. In kind it is cell-based, African green monkey. Particulars: African green monkey, Vero kidney cells.
The nature of data set [7]: Cytotoxicity, CellTiter 96 cell proliferation assay, PBM cells. The conditions noted are these: human, peripheral blood mononuclear (PBM) cells. In kind it is cell-based, human.
The nature of data set [8]: Cytotoxicity, CellTiter 96 cell proliferation assay, CEM cells. The conditions noted are these: human, CEM T lymphoblast cells. In kind it is cell-based, human.
Data set [9] in a line: Cytotoxicity, CellTiter 96 cell proliferation assay, HepG2 cells. In kind it is cell-based, human. Particulars: human, HepG2 hepatocellular carcinoma cells.
Data set [10] deals with T1, Cp149 dimers (Hepatitis B virus genotype D subtype ayw, UniProt P03146). As to the kind of experiment: Cryo-electron microscopy classification of Cp149 capsids assembled with CAM. The class given is biochemical, Hepatitis B virus (HBV). The conditions noted are these: ρ = 3 (90 μM), 30 μM Cp149. In a few lines: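 Cp149 was expressed in E. coli BL21 and purified as capsids. These were dissociated with 3 M urea and taken to subunits by SEC. Assembly was triggered manually by mixing 30 μM (1 mg/ml) dimers in 1 mM DTT, 20 mM Tris-HCl pH 7.5 with 200 mM ammonium acetate, with or without 90 μM CAM (ρ = 3). Samples were concentrated 11-fold, imaged by cryo-EM, and particles 2D-classified.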
T1 sequence (P03146 1-149): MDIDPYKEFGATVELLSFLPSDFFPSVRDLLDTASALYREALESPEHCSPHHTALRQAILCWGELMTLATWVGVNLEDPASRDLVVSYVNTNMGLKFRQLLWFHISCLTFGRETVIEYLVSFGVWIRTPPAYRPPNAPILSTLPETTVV

For data set [11], the target named is T1, Cp149 dimers. Kind of data set: Mass photometry of Cp149 capsid assembly in the presence of CAM. The class given is biochemical, Hepatitis B virus (HBV). Particulars: ρ = 3, assembled at 30 μM subunits, diluted to 0.18 μM; 57% without CAM.
Data set [12] has as its target T1, Cp149 dimers. Particulars: for Rgw (mean radius of gyration, plateau) / 〈N〉w∞ (mean aggregation number at equilibrium) / Associated timescale of Rgw / Associated timescale of 〈N〉w: ρ = 3, 30 μM subunits, 200 mM ammonium acetate; for Rgw (mean radius of gyration, plateau): 37°C, ρ = 0: 176 ± 6 Å; for 〈N〉w∞ (mean aggregation number at equilibrium): ρ = 0: 156 ± 6; for Associated timescale of Rgw: ρ = 0: 237 ± 62 ms; for Associated timescale of 〈N〉w: ρ = 0: 699 ± 138 ms.

Data set [13] addresses preassembled HBV capsids (Cp149 protein) (Hepatitis B virus genotype D subtype ayw, UniProt P03146). Particulars: 20 μM CAM.
The target of data set [14] is T1, Cp149 dimers. As to the kind of experiment: Static SAXS of Cp149 capsid assembly in the presence of CAM. The conditions noted are these: ρ = 3, undiluted sample, 30 μM dimers; 1.54 cm^−1 without CAM. In kind it is biochemical, Hepatitis B virus (HBV).
Where [15] appears, read: read-out: Anti-HBV activity EC50, HBV DNA production, HepAD38 cells.
Setting [16] is: read-out: Anti-HBV activity EC90, HBV DNA production, HepAD38 cells.
Where [17] appears, read: Hepatitis B virus, HePAD38, read-out: Anti-HBV activity EC50.
[18] abbreviates: Hepatitis B virus, HePAD38, read-out: Anti-HBV activity EC90.

Sequence of preassembled HBV capsids (Cp149 protein) (P03146 1-149): as above

`Cc1c(C(=O)C(=O)NCc2cn(CCCCCCn3cc(CNC(=O)C(=O)c4c(C)c(C(=O)Nc5ccc(F)c(F)c5)n(C)c4C)nn3)nn2)c(C)n(C)c1C(=O)Nc1ccc(F)c(F)c1` [Compound 6a, 4,4’-(2,2’-(((Hexane-1,6-diylbis(1H-1,2,3-triazole-1,4-diyl))bis(methylene))bis(azanediyl))bis(2-oxoacetyl))bis(N-(3,4-difluorophenyl)-1,3,5-trimethyl-1H-pyrrole-2-carboxamide)]: the half-maximal cytotoxic concentration (CC50) in data set [1], in data set [2], in data set [3] and in data set [4] was greater than 100 µM throughout. For the same compound, in data set [5] (setting [15]), the EC50 was 285 ± 21 nM. Moreover, the EC90 in [5] (setting [16]) was greater than 10000 nM.
For `Cc1c(C(=O)C(=O)NCc2cn(CCCCCCCCn3cc(CNC(=O)C(=O)c4c(C)c(C(=O)Nc5ccc(F)c(F)c5)n(C)c4C)nn3)nn2)c(C)n(C)c1C(=O)Nc1ccc(F)c(F)c1` [Compound 6b, 4,4’-(2,2’-(((Octane-1,8-diylbis(1H-1,2,3-triazole-1,4-diyl))bis(methylene))bis(azanediyl))bis(2-oxoacetyl))bis(N-(3,4-difluorophenyl)-1,3,5-trimethyl-1H-pyrrole-2-carboxamide)], the CC50 in [1], in [2], in data set [3] and in [4] was greater than 100 µM each time. Further, in data set [5] (setting [15]), the EC50 worked out at 438 ± 211 nM. Further, in [5] (setting [16]), the EC90 is 5520 nM.
Take `Cc1c(C(=O)C(=O)NCc2cn(CCCCCCCCCCn3cc(CNC(=O)C(=O)c4c(C)c(C(=O)Nc5ccc(F)c(F)c5)n(C)c4C)nn3)nn2)c(C)n(C)c1C(=O)Nc1ccc(F)c(F)c1` [Compound 6c, 4,4’-(2,2’-(((Decane-1,10-diylbis(1H-1,2,3-triazole-1,4-diyl))bis(methylene))bis(azanediyl))bis (2-oxoacetyl))bis(N-(3,4-difluorophenyl)-1,3,5-trimethyl-1H-pyrrole-2-carboxamide)]: the CC50 in [1], in [2], in [3] and in data set [4] was greater than 100 µM in each case. The EC50 in [5] (setting [15]) came to 4 ± 1 nM. The EC90 in data set [5] (setting [16]) amounted to 140 ± 110 nM.
Consider `Cc1c(C(=O)C(=O)NCc2cn(CCCCCCCCCCCCn3cc(CNC(=O)C(=O)c4c(C)c(C(=O)Nc5ccc(F)c(F)c5)n(C)c4C)nn3)nn2)c(C)n(C)c1C(=O)Nc1ccc(F)c(F)c1` [Compound 6d, 4,4’-(2,2’-(((Dodecane-1,12-diylbis(1H-1,2,3-triazole-1,4-diyl))bis (methylene))bis(azanediyl))bis(2-oxoacetyl))bis(N-(3,4-difluorophenyl)-1,3,5-trimethyl-1H-pyrrole-2-carboxamide)], for which the CC50 in data set [1] is greater than 100 µM; in data set [2], 63.4 ± 40.6 µM; in data set [3] it was 42.8 ± 0.6 µM; in data set [4], greater than 100 µM. Besides, the “times more potent than reference compound GLP-26” value in data set [5] (HepAD38 EC50 vs GLP-26) is listed as 80 times. Further, the EC50 in data set [5] (setting [15]) is 0.1 nM. Besides, in data set [5] (setting [16]), the EC90 is 8 ± 1 nM.
On to `Cc1c(C(=O)C(=O)NCc2cn(CCCCCCCCCCCCCCCCn3cc(CNC(=O)C(=O)c4c(C)c(C(=O)Nc5ccc(F)c(F)c5)n(C)c4C)nn3)nn2)c(C)n(C)c1C(=O)Nc1ccc(F)c(F)c1` [Compound 6f, 4,4’-(2,2’-(((Hexadecane-1,16-diylbis(1H-1,2,3-triazole-1,4-diyl))bis(methylene))bis(azanediyl))bis(2-oxoacetyl))bis(N-(3,4-difluorophenyl)-1,3,5-trimethyl-1H-pyrrole-2-carboxamide)], for which the CC50 in data set [1], in data set [2], in data set [3] and in data set [4] was greater than 100 µM each time. The “times less potent than GLP-26” value in [5] is recorded as 2–3 times. For the same compound, in data set [5] (setting [15]), the EC50 was 18 ± 11 nM. For the same compound, the EC90 in data set [5] (setting [16]) was found to be 130 ± 60 nM.
In the case of `Cc1c(C(=O)C(=O)NCc2cn(CCCCCCCCCCCCCCCCCCn3cc(CNC(=O)C(=O)c4c(C)c(C(=O)Nc5ccc(F)c(F)c5)n(C)c4C)nn3)nn2)c(C)n(C)c1C(=O)Nc1ccc(F)c(F)c1` [Compound 6g, 4,4’-(2,2’-(((Octadecane-1,18-diylbis(1H-1,2,3-triazole-1,4-diyl))bis(methylene))bis(azanediyl))bis(2-oxoacetyl))bis(N-(3,4-difluorophenyl)-1,3,5-trimethyl-1H-pyrrole-2-carboxamide)], the CC50 in data set [1], in data set [2], in data set [3] and in [4] was greater than 100 µM in each case. Also, in data set [5], the “times less potent than GLP-26” value is given as 2–3 times. Also, the EC50 in data set [5] (setting [15]) came to 25 ± 24 nM. The EC90 in [5] (setting [16]) is 380 ± 10 nM.
Take `Cc1c(C(=O)C(=O)NCc2c[nH]nn2)c(C)n(C)c1C(=O)Nc1ccc(F)c(F)c1` [Compound 7, 4-(2-(((1H-1,2,3-triazol-4-yl)methyl)amino)-2-oxoacetyl)-N-(3,4-difluorophenyl)-1,3,5-trimethyl-1H-pyrrole-2-carboxamide]: the CC50 is greater than 100 µM in data set [6], 74 ± 14 µM in data set [7], 67.8 ± 19.6 µM in data set [8] and greater than 100 µM in data set [9]. In addition, in data set [5] (setting [17]), the EC50 came out at 47 ± 42 nM. Also, the EC90 in data set [5] (setting [18]) is 580 ± 30 nM. Also, in [5] (toxicity in HepG2 / activity in HepAD38), the “SI: Selectivity index” value is recorded as greater than 2128.
With `CCCCCCCCCCCCn1cc(CNC(=O)C(=O)c2c(C)c(C(=O)Nc3ccc(F)c(F)c3)n(C)c2C)nn1` [Compound 10, N-(3,4-difluorophenyl)-4-(2-(((1-dodecyl-1H-1,2,3-triazol-4-yl)methyl)amino)-2-oxoacetyl)-1,3,5-trimethyl-1H-pyrrole-2-carboxamide], the CC50 was 10.4 ± 9 µM in data set [6], 1.6 ± 0.6 µM in data set [7], 9.9 ± 4.6 µM in data set [8] and 30.5 ± 25.6 µM in data set [9]. In data set [5] (setting [17]), the EC50 was found to be 307 ± 153 nM. Besides, in data set [5] (setting [18]), the EC90 came to 970 ± 130 nM.
Consider `C#CCNC(=O)C(=O)c1c(C)c(C(=O)Nc2ccc(F)c(F)c2)n(C)c1C` [GLP-26], for which, on Cp149 dimers [10], the “larger objects with an ellipsoidal appearance (2D classification)” value is recorded as 17.5%, the “objects that appeared to be T = 3 capsids (2D classification)” value was 1.8% and the “objects very similar to T = 4 capsids (2D classification)” value was found to be 81.3%. Moreover, the CC50 in [1] came to 30.5 ± 6.7 µM. The capsid-sized events on Cp149 dimers [11] stood at 27%. Further, on Cp149 dimers [12], the “Subunit binding energies −Δg” value was 10.4 kT; the “Rgw (mean radius of gyration, plateau)” value is 180 Å and 180 ± 1Å; the “〈N〉w∞ (mean aggregation number at equilibrium)” value was 190 and 190 ± 11; the “Associated timescale of Rgw” value was 116 ± 63 ms. In addition, on Cp149 dimers [12], the “Associated timescale of 〈N〉w” value amounted to 487 ± 178 ms. In addition, the “Radius (DLS, table)” value in [13] (7.5 μM Cp149, 30 min, 1% DMSO control 24.6 ± 3.4) came out at 53.0 ± 13.6 nM. The “PD (polydispersity)” value in [13] (7.5 μM Cp149, 30 min, 1% DMSO control 32.3 ± 18.6) worked out at 26.8 ± 9.8%. Besides, in [13] (1% DMSO control 24.6 nm), the “average particle radius (DLS, text)” value was found to be 53.0 nm. Moreover, the CC50 in data set [2] was greater than 100 µM. In addition, the CC50 in data set [3] was greater than 100 µM. Besides, the “SAXS intensity at zero angle I(0)” value on Cp149 dimers [14] came to 1.86 cm⁻¹. The CC50 in data set [4] is greater than 100 µM. In addition, in [5] (setting [15]), the EC50 is 8 ± 1 nM. The EC90 in data set [5] (setting [16]) is 70 ± 20 nM.
For the compound `Cc1cc(NC(=O)c2cccc(S(=O)(=O)N[C@H]3CCOC3)c2)ccc1F` [JNJ-632], on Cp149 dimers [12], the “Subunit binding energies −Δg” value came to 15.8 kT; the “Rgw (mean radius of gyration, plateau)” value is 176 ± 0.5 Å; the “〈N〉w∞ (mean aggregation number at equilibrium)” value is 150 ± 4; the “Associated timescale of Rgw” value was 100 ± 24 ms. For the same compound, the “Associated timescale of 〈N〉w” value at Cp149 dimers [12] came to 273 ± 46 ms.

By CC50 is commonly meant the concentration giving 50% cytotoxicity. As usually defined, the EC50 is the midpoint of the concentration-response curve. For orientation: EC90 means the concentration at which the effect reaches the 90% level.
